Assays:
Trypanosoma cruzi [1] = test: Trypanocidal activity against Trypanosoma cruzi Y trypomastigotes infected in human HeLa cells at 4 degC after 18 hrs by hemocytometric analysis; format: functional, organism-based
Trypanosoma cruzi [2] = test: Trypanocidal activity against Trypanosoma cruzi Y trypomastigotes infected in human HeLa cells at 37 degC after 18 hrs by resazurin assay; format: functional, organism-based
Outline: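 Tissue culture-derived trypomastigotes treated for 18 h at 37 °C. Read-out by fluorescence.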

Q: `O=C(Cn1ccnc1[N+](=O)[O-])NCc1ccccc1` [BENZNIDAZOLE] was tested. Which IC50 (Trypanosoma cruzi [1]) did it give?
A: Its IC50 is ≥ 500 µM.

Q: What about the IC50 (Trypanosoma cruzi [2]) of the same compound?
A: The IC50 was 25.6 µM.

Reference: ChEMBL document CHEMBL2390912, “Aromatic glycosyl disulfide derivatives: evaluation of their inhibitory activities against Trypanosoma cruzi” (Bioorg Med Chem Lett, 2013)
